# Screening results: PubChem BioAssay, several laboratories
# In the library only some 0.79% were active in any assay of this set; here they are far more common.
# Rin1 Abl inh = human Rin1-Abl interaction inhibition; AID 588664; P00519+Q13671; inhibition, % at 7.35 µM; TR-FRET Rin1/Abl binding, biochemical; actives 0.4% (n = 360,000); in the data active = inhibition above about 5%, passing the limit was not always enough
# PKA-R1A activ = PKA-R1A complex activation; P00514+P68181; PKA-R1A dissociation, Cy5-IP20 fluorescence polarization; scaled: DMSO 0%, 113 µM cGMP 100%; activation, % at 11.4 µM; actives 0.083% (n = 340,000); AID 504707;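 active = percent activation above the mean of all tested compounds plus 3 SD, cut at about 19% in these data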;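 note: higher means more PKAc released from R1A so a rise in polarization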
# PKA-R2B activ = activates the human PKA-R2B holoenzyme complex. P22694+P31323. PKA-R2B holoenzyme dissociation, Cy5-IP20 fluorescence polarization; R2B truncated from residue 108, S112A mutant; 0% DMSO only, 100% 113 µM cGMP. activation, % at 11.4 µM. actives 0.079% (n = 340,000). AID 504700;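 active = activation above a cutoff set at the mean over all compounds plus 3 SD, cut at about 18% in these data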;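 note: higher means more holoenzyme dissociation and a rise in polarization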
# Target sequence (P31323 whole entry, looked up, other chains not shown, the tested form may be a part): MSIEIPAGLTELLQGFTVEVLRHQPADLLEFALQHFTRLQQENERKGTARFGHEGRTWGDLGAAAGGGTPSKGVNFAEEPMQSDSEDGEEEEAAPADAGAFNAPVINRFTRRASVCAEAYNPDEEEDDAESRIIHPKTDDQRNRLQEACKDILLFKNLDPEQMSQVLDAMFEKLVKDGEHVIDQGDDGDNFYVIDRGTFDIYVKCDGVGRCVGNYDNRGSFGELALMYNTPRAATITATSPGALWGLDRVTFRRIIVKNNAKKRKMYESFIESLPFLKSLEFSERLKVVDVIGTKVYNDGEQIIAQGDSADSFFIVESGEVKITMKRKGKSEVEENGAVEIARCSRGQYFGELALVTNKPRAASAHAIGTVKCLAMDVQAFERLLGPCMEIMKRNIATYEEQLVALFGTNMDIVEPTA
# UCH37 inh = inhibitors of human deubiquitinating enzyme UCH37; actives 0.33% (n = 330,000); purified proteasome/UCH37, Ub-AMC cleavage fluorescence; inhibition, % (concentration not given with the values);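 active = mean inhibition over replicate wells above about 20%, limit read from the data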;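 note: 0% = compound-free wells with enzyme and 100% = wells lacking proteasome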
#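 Material: human UCH37 enzyme supplied as purified proteasome complex / Amount: 0.15 nM proteasome as dispensed / Buffer or medium: pH 7.4 Tris-HCl (50 mM) with ovalbumin, ATP-MgCl2, DTT / Times: preincubation 30 min, reaction 25 min, room temperature / Technique: AMC fluorescence from Ub-AMC cleavage, excitation 355 nm, emission 460 nm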
# UCH37 confirm = UCH37 Ub-AMC cleavage inhibition, confirmed. Proteasome-bound UCH37, Ub-AMC cleavage fluorescence. shares compounds with UCH37 inh. actives 27% (n = 480). inhibition, % at 20 µM;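 active = average inhibition over replicates above about 50%, so the earlier screening hit is confirmed, limit read from the data; inactive = the rest, counted as false positives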;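 note: based on cleavage rate fitted by regression over a 30 min kinetic read; 0% = proteasome plus Ub-AMC and 100% = Ub-AMC without proteasome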
# An asterisk follows results filed as active; . = not tested or not shown; ! = not confirmed by another sample.
SMILES,Rin1 Abl inh,PKA-R1A activ,PKA-R2B activ,UCH37 inh,UCH37 confirm
CN1/C(=C\C(=O)C[n+]2cccc(Br)c2)C(C)(C)c2ccccc21,0.5,-4.5,-8.8,17.3,.
O=C(c1cc(S(=O)(=O)N2CCN(c3ccccc3)CC2)ccc1Cl)N1CCCCCCC1,0.7,-13.2,-13.1,4.1,.
CCCCCCCCCCCCCCCCn1cc[n+](CC(C)=O)c1,0.8,-4.2,-11.3,84.5*,96.3*
CCOC(=O)C1CCCc2c1[nH]c1c(C(N)=O)cccc21 (stereo not given),-0.2,-2.4,-5.6,53.2*,-13.5
COc1ccccc1N(N=C1Sc2ccccc2C1=O)C(C)=O,.,.,.,71.3*,35.2
CCOc1ccccc1CNC(=O)C1CCN(c2nn3c(=O)cc(C)nc3s2)CC1,0.0,-7.3,-5.8,3.1,.
CC(Sc1nnc(-c2cccnc2)n1N)C(=O)NCCC1=CCCCC1 (stereo not given),3.4,-6.3,4.2,62.6*,51.8*
O=[N+]([O-])c1cc(F)c2cccnc2c1O,1.3,-6.5,7.4,29.1*,48.0
CCC(C)(C)c1ccc(OCCCC[n+]2cccc(C)c2C)c(C(C)(C)CC)c1,-0.8,-2.0,-3.7,38.1*,59.4*
COc1cc(OC)c2c(c1)C(=O)c1cc(OC)cc(OC)c1C2=O,-0.2,-2.0,4.6,43.0*,30.5
Cc1cc(C(C)(C)C)ccc1OCCCCN1CCCC1,-2.5,-8.6,-5.6,3.1,.
Nc1c2c(=O)[nH]c(O)cc2nn1-c1ccccc1,3.2,-3.8,5.2,30.6*,23.2
CCOc1cc(C=NNC(=O)c2cccs2)cc([N+](=O)[O-])c1O,.,.,.,29.7*,39.7
CCOc1ccc(CNC(=S)NN=Cc2cccnc2)cc1,.,.,.,2.6,.
CC(C)Cn1cnc2sc3c(c2c1=N)CCCC3,-5.3,-5.3,-0.4,2.7,.
CCC(C)(C)c1ccc(OCCCC[n+]2ccc(C)cc2)c(C(C)(C)CC)c1,.,.,.,26.5*,20.6
CC(C)c1ccc(C=NNC(=O)CC(=O)NC2CCCCC2)cc1,.,.,.,4.5,.
Cc1ccc(S(=O)(=O)N2C[C@H]3[C@H]4C(=O)N(c5ccccc5)C(=O)[C@H]4CC(=O)[C@H]3[C@@H]2c2ccccc2F)cc1,-1.7,.,.,.,.
CCOC(=O)CC1=NN(c2ccccc2)C(=O)/C1=C\c1ccc(OC)cc1OC,2.6,-6.3,2.5,35.5*,-2.7
Cc1ccc(C)c(Cn2c(CO)nc3ccccc32)c1,-0.4,-1.9,-11.0,2.4,.
O=C(c1ccco1)N1CCN(C(=O)N2c3ccccc3Sc3ccccc32)CC1,0.6,-10.8,5.5,1.7,.
CCOc1ccc(NC(=O)C(=S)NC2CCCCC2)cc1,-1.6,-2.1,8.9,-1.3,.
CN1C2CCC1/C(=C/c1cccn1C)C(=O)/C2=C\c1cccn1C,-17.8,2.7,-9.8,29.4*,15.1
COc1ccc([N+](=O)[O-])cc1NC(=O)c1ccc(CN(c2ccc(C)c(C)c2)S(C)(=O)=O)cc1,3.0,0.2,-0.4,46.8*,-1.6
COc1ccccc1NC(=O)c1cc(C(=O)O)ccc1C(=O)O,7.1,-7.5,0.7,4.9,.
SMILES,Rin1 Abl inh,PKA-R1A activ,PKA-R2B activ,UCH37 inh,UCH37 confirm
CCC1Nc2ncnc(N3CCOCC3)c2N(Cc2ccc(Br)cc2)C1=O (stereo not given),-0.2,-8.4,-2.6,2.3,.
CCCCCCn1ccc(=N)cc1,2.6,-3.0,-4.8,6.6,.
Cc1ccccc1-c1nnc(-c2ccc(Cl)cc2)o1,4.6,-7.9,-4.2,-1.1,.
Cc1ccccc1-c1ccc(C(=O)Nc2cccc(F)c2)o1,0.3,-11.7,-18.6,0.7,.
COc1cc(/C=C/C(=O)OCC(=O)NC(=O)NC2CCCCC2)ccc1OC(F)F,-0.1,-4.1,-0.4,-0.4,.
COc1cc(C=Nn2cnnc2-n2nc(C)cc2C)cc([N+](=O)[O-])c1O,.,.,.,29.2*,25.5
Cc1ccc(C2C(C#N)=C(N)Oc3n[nH]c(-c4ccccc4)c32)o1 (stereo not given),-3.5,1.1,2.0,3.8,.
CCCCCCCCCCCCCCCC[n+]1ccc(C(N)=O)cc1,-2.1,-13.9,-1.0,68.0*,71.2*
